Results from ChEMBL document CHEMBL1149634, “1-Acylthiosemicarbazides, 1,2,4-triazole-5(4H)-thiones, 1,3,4-thiadiazoles and hydrazones containing 5-methyl-2-benzoxazolinones: synthesis, analgesic-anti-inflammatory and antimicrobial activities” (2007).
Converted amounts (≈) assume the structure as drawn.

Key:
[1] = tested on: Mus musculus; assay: Antiinflammatory activity against carrageenan-induced hind paw oedema in mouse assessed as swelling thickness at 100 mg/kg, po after 180 mins; type: functional
Procedure, shortened: (§1)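 Fasted mice (n = 5–6) were dosed orally with the sample in 0.5% CMC/water. One hour later, carrageenan (0.5 mg/25 µl in 154 mM saline) was injected subplantar into the right hind paw. The right-minus-left footpad thickness difference was measured with dial gauge callipers every 90 min over 6 h. Inhibition % is calculated versus vehicle control; mean ± SEM, Student's t test.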

[2] = tested on: Mus musculus; assay: Analgesic activity in mouse assessed as inhibition of hind paw lick at 100 mg/kg, ip by hot plate test; type: functional; conditions: route intraperitoneal
[3] = tested on: Mus musculus; assay: Analgesic activity in mouse assessed as inhibition of acetic acid induced-abdominal writhing at 100 mg/kg, ip by Koster test; type: functional; conditions: Abdomen, route intraperitoneal
[4] = tested on: Mus musculus; assay: Antiinflammatory activity against carrageenan-induced hind paw oedema in mouse assessed as inhibition of swelling thickness at 100 mg/kg, po after 90 mins; type: functional; conditions: 1.5 h; procedure, shortened: as §1
[5] = tested on: Mus musculus; assay: Antiinflammatory activity against carrageenan-induced hind paw oedema in mouse assessed as inhibition of swelling thickness at 200 mg/kg, po after 90 mins; type: functional; conditions: 1.5 h; procedure, shortened: as §1
[6] = tested on: Mus musculus; assay: Antiinflammatory activity against carrageenan-induced hind paw oedema in mouse assessed as swelling thickness at 50 mg/kg, po after 180 mins; type: functional; procedure, shortened: as §1
[7] = tested on: Mus musculus; assay: Antiinflammatory activity against carrageenan-induced hind paw oedema in mouse assessed as inhibition of swelling thickness at 200 mg/kg, po after 180 mins; type: functional; conditions: 3 h; procedure, shortened: as §1
[8] = tested on: Mus musculus; assay: Antiinflammatory activity against carrageenan-induced hind paw oedema in mouse assessed as swelling thickness at 50 mg/kg, po after 270 mins; type: functional; procedure, shortened: as §1
[9] = tested on: Mus musculus; assay: Antiinflammatory activity against carrageenan-induced hind paw oedema in mouse assessed as inhibition of swelling thickness at 200 mg/kg, po after 270 mins; type: functional; conditions: 4.5 h; procedure, shortened: as §1
[10] = tested on: Mus musculus; assay: Antiinflammatory activity against carrageenan-induced hind paw oedema in mouse assessed as inhibition of swelling thickness at 100 mg/kg, po after 360 mins; type: functional; conditions: 6 h; procedure, shortened: as §1
[11] = tested on: Mus musculus; assay: Antiinflammatory activity against carrageenan-induced hind paw oedema in mouse assessed as swelling thickness at 50 mg/kg, po after 360 mins; type: functional; procedure, shortened: as §1
[12] = tested on: Mus musculus; assay: Toxicity in mouse assessed as ulceration effect at 200 mg/kg; type: functional, organism-based; set-up: dose 200 mg/kg
Procedure, shortened: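 Mice given 200 mg/kg orally in the carrageenan oedema study were killed under deep ether anaesthesia 6 h after treatment. Stomachs were opened along the greater curvature and examined under a dissecting microscope for lesions or bleeding. Result is expressed as the ratio of ulcerated animals per group.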

[13] = tested on: Staphylococcus aureus; assay: Antibacterial activity against Staphylococcus aureus ATCC 29213 after 24 hrs by broth microdilution test; type: functional; conditions: ATCC 29213, 24 h
Procedure, shortened: (§2)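 NCCLS broth microdilution in Mueller-Hinton broth with an inoculum of 5 × 10^5 cfu/mL. Compounds were dissolved in DMSO, diluted in sterile water, and tested as twofold dilutions from 512 to 0.5 µg/mL. Plates were incubated at 35 °C for 24 h. MIC is the lowest concentration preventing visible growth.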

[14] = tested on: Enterococcus faecalis; assay: Antibacterial activity against Enterococcus faecalis ATCC 29212 after 24 hrs by broth microdilution test; type: functional; conditions: ATCC 29212, 24 h; procedure, shortened: as §2
[15] = tested on: Escherichia coli; assay: Antibacterial activity against Escherichia coli ATCC 25922 after 24 hrs by broth microdilution test; type: functional; conditions: ATCC 25922, 24 h; procedure, shortened: as §2
[16] = tested on: Pseudomonas aeruginosa; assay: Antibacterial activity against Pseudomonas aeruginosa ATCC 27853 after 24 hrs by broth microdilution test; type: functional; conditions: ATCC 27853, 24 h; procedure, shortened: as §2
[17] = tested on: Candida albicans; assay: Antifungal activity against Candida albicans ATCC 90028 after 48 hrs by broth microdilution test; type: functional; conditions: ATCC 90028, 48 h
Procedure, shortened: (§3)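 Yeasts tested by NCCLS M27-A broth microdilution in RPMI 1640 (with L-glutamine, without sodium bicarbonate) with an inoculum of 0.5–2.5 × 10^3 cfu/mL. Compounds were prepared from DMSO solution diluted in water as twofold dilutions from 512 to 0.5 µg/mL. Plates were incubated at 35 °C for 48 h. MIC is the lowest concentration giving no visible growth.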

[18] = tested on: Pichia kudriavzevii; assay: Antifungal activity against Candida krusei ATCC 6258 after 48 hrs by broth microdilution test; type: functional; conditions: ATCC 6258, 48 h; procedure, shortened: as §3
[19] = tested on: Candida parapsilosis; assay: Antifungal activity against Candida parapsilosis ATCC 22019 after 48 hrs by broth microdilution test; type: functional; conditions: Lodderomyces parapsilosis, ATCC 22019, 48 h; procedure, shortened: as §3
[20] = tested on: Mus musculus; assay: Antiinflammatory activity against carrageenan-induced hind paw oedema in mouse assessed as inhibition of swelling thickness at 50 mg/kg, po after 90 mins; type: functional; conditions: 1.5 h; procedure, shortened: as §1
[21] = tested on: Mus musculus; assay: Antiinflammatory activity against carrageenan-induced hind paw oedema in mouse assessed as swelling thickness at 100 mg/kg, po after 270 mins; type: functional; procedure, shortened: as §1
[22] = tested on: Mus musculus; assay: Antiinflammatory activity against carrageenan-induced hind paw oedema in mouse assessed as swelling thickness at 200 mg/kg, po after 360 mins; type: functional; procedure, shortened: as §1
[23] = species on record: Mus musculus; assay: animal or person; conditions: ip, read-out: Inhibition
[24] = tested on: Mus musculus; assay: Antiinflammatory activity against carrageenan-induced hind paw oedema in mouse assessed as swelling thickness at 50 mg/kg, po after 90 mins; type: functional; procedure, shortened: as §1
[25] = tested on: Mus musculus; assay: Antiinflammatory activity against carrageenan-induced hind paw oedema in mouse assessed as inhibition of swelling thickness at 100 mg/kg, po after 180 mins; type: functional; conditions: 3 h; procedure, shortened: as §1
[26] = tested on: Mus musculus; assay: Antiinflammatory activity against carrageenan-induced hind paw oedema in mouse assessed as swelling thickness at 200 mg/kg, po after 270 mins; type: functional; procedure, shortened: as §1
[27] = tested on: Mus musculus; assay: Antiinflammatory activity against carrageenan-induced hind paw oedema in mouse assessed as inhibition of swelling thickness at 200 mg/kg, po after 360 mins; type: functional; conditions: 6 h; procedure, shortened: as §1
[28] = tested on: Mus musculus; assay: Antiinflammatory activity against carrageenan-induced hind paw oedema in mouse assessed as swelling thickness at 100 mg/kg, po after 360 mins; type: functional; procedure, shortened: as §1

COc1ccc(/C=N/NC(=O)Cn2c(=O)oc3ccc(C)cc32)cc1 was tested, and the Activity [1] was 100.8%, the inhibition in vivo at 100 mg/kg [2] was 27.5% and the inhibition in vivo at 100 mg/kg [3] was 65.7%. It also gave an inhibition in vivo at 100 mg/kg [4] of 82.4%, an inhibition in vivo at 200 mg/kg [5] of 87.9% and an Activity [6] of 82.3%. For the same compound, the inhibition in vivo at 200 mg/kg [7] was 65.2%, the Activity [8] was 108.8% and the inhibition in vivo at 200 mg/kg [9] was 38.3%. For the same compound, the inhibition in vivo at 100 mg/kg [10] was 17.5%, the Activity [11] was 87.2% and the Activity [12] was “Toxic”. For the same compound, the MIC [13] was 256 µg/mL (≈ 754 µM), the MIC [14] was 128 µg/mL (≈ 377 µM) and the MIC [15] was 512 µg/mL (≈ 1510 µM). For the same compound, the MIC [16] was 256 µg/mL (≈ 754 µM), the MIC [17] was 128 µg/mL (≈ 377 µM) and the MIC [18] was 128 µg/mL (≈ 377 µM). It also gave an MIC [19] of 512 µg/mL (≈ 1510 µM), an inhibition in vivo at 50 mg/kg [20] of 19.5% and an Activity [21] of 95.4%. The Activity [22] was 86.2%.
With CN1CC[C@]23c4c5ccc(O)c4O[C@H]2[C@@H](O)C=C[C@H]3[C@H]1C5 [MORPHINE] the inhibition in vivo at 10 mg/kg [23] was 50.7%.
Cc1ccc(/C=N/NC(=O)Cn2c(=O)oc3ccc(C)cc32)cc1 was tested, and the inhibition in vivo at 100 mg/kg [2] was 52.9%, the inhibition in vivo at 100 mg/kg [3] was 77.8% and the inhibition in vivo at 100 mg/kg [4] was 69.7%. The Activity [24] was 73.8%, the inhibition in vivo at 200 mg/kg [5] was 17.1% and the inhibition in vivo at 100 mg/kg [25] was 9.4%. The Activity [6] was 86.8%, the inhibition in vivo at 200 mg/kg [7] was 33.3% and the Activity [8] was 103.8%. It also gave an inhibition in vivo at 100 mg/kg [10] of 12.6%, an Activity [11] of 98% and an MIC [13] of 512 µg/mL (≈ 1580 µM). For the same compound, the MIC [14] was 256 µg/mL (≈ 792 µM), the MIC [15] was 128 µg/mL (≈ 396 µM) and the MIC [16] was 256 µg/mL (≈ 792 µM). It also gave an MIC [17] of 128 µg/mL (≈ 396 µM), an MIC [18] of 128 µg/mL (≈ 396 µM) and an MIC [19] of 128 µg/mL (≈ 396 µM). It also gave an Activity [21] of 92%, an Activity [26] of 89.1% and an Activity [22] of 83.6%.
Compound CCn1c(Cn2c(=O)oc3ccc(C)cc32)n[nH]c1=S has an Activity [1] of 95.9%, an inhibition in vivo at 100 mg/kg [2] of 36.2% and an inhibition in vivo at 100 mg/kg [3] of 43.5%. It also gave an inhibition in vivo at 100 mg/kg [4] of 57.1%, an Activity [24] of 82.9% and an inhibition in vivo at 200 mg/kg [5] of 56.5%. It also gave an Activity [6] of 91.1%, an inhibition in vivo at 200 mg/kg [7] of 31.8% and an Activity [8] of 147.3%. For the same compound, the inhibition in vivo at 200 mg/kg [9] was 25.9%, the Activity [11] was 146.7% and the inhibition in vivo at 200 mg/kg [27] was 19.7%. The Activity [12] was “Not toxic”, the MIC [13] was 512 µg/mL (≈ 1760 µM) and the MIC [14] was 512 µg/mL (≈ 1760 µM). For the same compound, the MIC [15] was 512 µg/mL (≈ 1760 µM), the MIC [16] was 256 µg/mL (≈ 882 µM) and the MIC [17] was 512 µg/mL (≈ 1760 µM). It also gave an MIC [18] of 256 µg/mL (≈ 882 µM), an MIC [19] of 256 µg/mL (≈ 882 µM) and an Activity [21] of 117.6%. The Activity [28] was 87.1%.
